Data on 12 compounds can be found in ChEMBL document CHEMBL3351637 (Eur J Med Chem, 2014).

Molecules are shown by their SMILES. Calls of active or inactive are those of the source. The calls are words filed in the database; no cut-off is given here.

A word on the IC50: it is the concentration needed to halve the response being measured.

The nature of series [1]: Stability of the compound in pH 10.2 carbonate buffer assessed as compound mean nano particles size at 2 mg/ml by quasi-elastic light scattering method. Format: physicochemical. In a few lines: (§1)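 Nanoassemblies formed by solvent displacement into water, 10 mM buffers (citrate or acetate pH 4.5, phosphate pH 7.5, borate or carbonate pH 10.2) or 100 mM NaCl, final 2 mg/mL. Mean diameter by quasi-elastic light scattering at 90° and 25°C, on samples diluted 1:20 in water; each value the average of five measurements.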

The nature of series [2]: Stability in human serum at 37 degC assessed as ratio of HPLC area of peaks corresponding to intact compound at time zero at 2 mg/ml measured after 48 hrs. Format: ADME, cell-free. The conditions noted are these: read-out: Stability.
Series [3] in a line: Stability of the compound in pH 4.5 acetate buffer assessed as compound mean nano particles size at 2 mg/ml by quasi-elastic light scattering method. Format: physicochemical. In short, it runs like this:
as §1

A short description of series [4]: Stability of the compound in pH 7.5 phosphate buffer assessed as compound mean nano particles size at 2 mg/ml by quasi-elastic light scattering method. Format: physicochemical. In short, it runs like this: as §1
Series [5] in a line: Stability of the compound in water assessed as compound mean nano particles size at 2 mg/ml by quasi-elastic light scattering method. Format: physicochemical. The conditions noted are these: buffer. In a few lines: as §1
Series [6] can be described thus: Stability of the compound in presence of 100 mM NaCl assessed as compound mean nano particles size at 2 mg/ml by quasi-elastic light scattering method. Format: physicochemical. In a few lines:
as §1

In series [7] the test system is MCF7. The series can be described thus: Cytotoxicity against human MCF7 cells after 48 hrs by SRB assay. Format: functional, cell-based. The following applies: MCF7, 48 h. In short, it runs like this:
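Nanoassemblies diluted in culture medium and added at various concentrations for 48 h at 37°C/5% CO₂. Survival % vs untreated control; run thrice in triplicate; IC50 from dose–effect curves.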
A general note: In SRB staining, fixed cells bind dye roughly in proportion to their protein.

Series [8] in a line: Stability in pH 9 borate buffer. Format: physicochemical.
Series [9] in a line: Stability of the compound assessed as compound mean nano particles size diluted with water at 2 mg/ml measured after 3 months at 5 degC by quasi-elastic light scattering method. Format: physicochemical. The following applies: buffer, 2191.5 h. In short, it runs like this: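 Nanoassemblies made by nanoprecipitation in water as 2 mg/mL dispersions, stored at 5°C. Size checked after three months on samples diluted with water, by light scattering.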

The nature of series [10]: Stability of the compound in pH 4.5 citrate buffer assessed as compound mean nano particles size at 2 mg/ml by quasi-elastic light scattering method. Format: physicochemical. In short, it runs like this: as §1
Series [11] in a line: Stability of the compound in pH 10.2 borate buffer assessed as compound mean nano particles size at 2 mg/ml by quasi-elastic light scattering method. Format: physicochemical. In short, it runs like this:
as §1

Series [12] concerns MCF7. The series can be described thus: Cytotoxicity against human MCF7 cells in presence of 10 mM DTT after 48 hrs by SRB assay. Format: functional, cell-based. The conditions noted are these: MCF7, 48 h.
Series [13] has as its system A549. The series can be described thus: Induction of microtubule bundling in human A549 cells at 200 ug/mL incubated for 1 hr by alpha-tubulin staining based fluorescence microscopy. Format: cell-based. In a few lines:
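A549 cells grown in E-MEM with 10% FBS, 2 mM L-glutamine, penicillin and non-essential amino acids at 37°C, 5% CO2. Seeded at 50000 cells/ml on glass coverslips, exposed after 24 h. Then fixed and permeabilized in methanol at -20°C for 6 min and blocked in PBS+5% BSA. Stained with anti-α-tubulin (1:500), Alexa568 secondary and DAPI, and imaged by fluorescence microscopy.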

Series [14] relates to A549. The series can be described thus: Inhibition of microtubule bundle formation in human A549 cells assessed as cell detachment at 200 ug/mL incubated for 1 hr by alpha-tubulin staining based fluorescence microscopy. In a few lines:
(§2)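 A549 cells seeded on glass coverslips at 50000 cells/ml, grown 24 h, then exposed 1 h to 200 µg/ml conjugate or parent drug. Fixed and permeabilized in methanol at -20°C for 6 min, blocked in PBS + 5% BSA, stained with anti-α-tubulin (1:500, 1 h, 37°C), Alexa568 secondary and DAPI nuclei, then imaged by fluorescence microscopy at 63x.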

For series [15], the system named is A549. The experiment in a line: Cytotoxicity against human A549 cells after 48 hrs by SRB assay. The conditions noted are these: A549, 48 h. Format: functional, cell-based.
The test system of series [16] is A549. The series can be described thus: Inhibition of microtubule bundle formation in human A549 cells assessed as cell shrinking at 200 ug/mL incubated for 1 hr by alpha-tubulin staining based fluorescence microscopy. In short, it runs like this: as §2

For `CC(=O)O[C@H]1C(=O)[C@@]2(C)[C@H]([C@H](OC(=O)c3ccccc3)[C@]3(O)C[C@H](OC(=O)[C@H](OC(=O)CCCCCCCCC(=O)OCCC/C(C)=C/CC/C(C)=C/CC/C=C(\C)CC/C=C(\C)CCC=C(C)C)[C@@H](NC(=O)c4ccccc4)c4ccccc4)C(C)=C1C3(C)C)[C@]1(OC(C)=O)CO[C@@H]1C[C@@H]2O`, the Stability in [1] was 635.9 nm; in [3], greater than 2 um; in series [4], 125.6 nm; in [5], 107.9 nm; in series [6] it was greater than 2 um; in series [8], “Stable”. The Stability in [9] turned out to be 110.5 nm; in series [10], 391.2 nm; in [11], 161.4 nm. The remaining at 48 h, 2 mg/ml in series [2] came out at 95%. Further, the half-maximal inhibitory concentration (IC50) stood at 1210 nM in the series on MCF7 [7] and 1530 nM in the series with MCF7 [12].

Consider `CC(=O)O[C@H]1C(=O)[C@@]2(C)[C@H]([C@H](OC(=O)c3ccccc3)[C@]3(O)C[C@H](OC(=O)[C@H](OC(=O)OCC/C(C)=C/CC/C(C)=C/CC/C=C(\C)CC/C=C(\C)CCC=C(C)C)[C@@H](NC(=O)c4ccccc4)c4ccccc4)C(C)=C1C3(C)C)[C@]1(OC(C)=O)CO[C@@H]1C[C@@H]2O`, for which, in series [2], the remaining at 48 h, 2 mg/ml was found to be 94%. Further, the 50% inhibitory concentration (IC50) turned out to be 9100 nM with MCF7 [7] and 8700 nM with MCF7 [12]. Also, the Stability in [9] was 181.1 nm.

Turning to `CC[C@@]1(OC(=O)CCCCCCCCC(=O)OCCC/C(C)=C/CC/C(C)=C/CC/C=C(\C)CC/C=C(\C)CCC=C(C)C)C(=O)OCc2c1cc1n(c2=O)Cc2cc3ccccc3nc2-1`, the Stability in series [1] is given as 242.9 nm; in [3], 275.9 nm; in series [4], 201.5 nm; in [5] it was 160.2 nm; in series [6] it was 461.1 nm; in series [8], “Stable”. The Stability in series [9] is 172.4 nm; in [10], 375.4 nm; in [11], 202.3 nm. In [2], the remaining at 48 h, 2 mg/ml is 85%. Besides, the half-maximal inhibitory concentration (IC50) in the series on MCF7 [7] came out at 10500 nM; in the series with MCF7 [12], 20100 nM.

For `C/C(=C\c1csc(C)n1)[C@@H]1C[C@@H]2O[C@@H]2CCC[C@H](C)[C@H](O)[C@@H](C)C(=O)C(C)(C)[C@@H](O)CC(=O)O1` [EPOTHILONE A], the outcome with A549 [13] was Active. Further, the IC50 is 0.9 nM in the series on MCF7 [7], greater than 5000 nM in the series on A549 [15] and 0.8 nM with MCF7 [12]. Moreover, the inhibition entry in the series on A549 [14] and in the series with A549 [16] was “Active” each time.

For `COc1cc([C@@H]2c3cc4c(cc3[C@H](OC(=O)CCCCCCCCC(=O)OCCC/C(C)=C/CC/C(C)=C/CC/C=C(\C)CC/C=C(\C)CCC=C(C)C)[C@H]3COC(=O)[C@H]23)OCO4)cc(OC)c1OC`, the Stability is 315 nm in series [1]; 287.5 nm in [3]; 193.5 nm in series [4]; 180.5 nm in series [5]; 720.3 nm in series [6]; “Stable” in [8]. In addition, the Stability was 210.5 nm in series [9], 629.2 nm in [10] and 211.3 nm in series [11]. For the same compound, the remaining at 48 h, 2 mg/ml in series [2] was determined as 82%. The 50% inhibitory concentration (IC50) with MCF7 [7] came to 106000 nM; in the series with MCF7 [12], 111000 nM.

For the compound `CC(C)=CCC/C(C)=C/CC/C(C)=C/CC/C=C(\C)CC/C=C(\C)CCCOC(=O)CCCSSCCCC(=O)O[C@H]1[C@@H](C)CCC[C@H]2O[C@H]2C[C@@H](/C(C)=C/c2csc(C)n2)OC(=O)C[C@H](O)C(C)(C)C(=O)[C@@H]1C`, the Stability is given as 212.2 nm in series [1]; 201.5 nm in [3]; 235.5 nm in [4]; 165.1 nm in series [5]; 312.9 nm in series [6]; 191.1 nm in [9]. Also, the Stability in series [10] is 197.8 nm; in series [11] it was 207.7 nm. In addition, the remaining at 48 h, 2 mg/ml in series [2] was found to be 58%. For the same compound, the 50% inhibitory concentration (IC50) in the series on MCF7 [7] is 1300 nM; in the series on A549 [15], greater than 5000 nM; in the series with MCF7 [12], 500 nM. Further, the inhibition result in the series on A549 [14] and in the series with A549 [16] was “Active” each time.

`CC(C)=CCC/C(C)=C/CC/C(C)=C/CC/C=C(\C)CC/C=C(\C)CCCOC(=O)CCCCCCCCC(=O)O[C@H]1[C@@H](C)CCC[C@H]2O[C@H]2C[C@@H](/C(C)=C/c2csc(C)n2)OC(=O)C[C@H](O)C(C)(C)C(=O)[C@@H]1C`: the Stability in series [1] is on record as 312.2 nm; in series [3], 206 nm; in [4], 212.9 nm; in series [5], 125.3 nm; in [6], 502.4 nm; in [8], “Stable”. The Stability in series [9] came out at 142.9 nm; in series [10], 203.2 nm; in series [11], 351.1 nm. For the same compound, the remaining at 48 h, 2 mg/ml in [2] came out at 70%. For the same compound, the IC50 with MCF7 [7] was found to be 40200 nM; with MCF7 [12] it was 45100 nM.

On to `COc1cc([C@@H]2c3cc4c(cc3[C@H](OC(=O)CCCSSCCCC(=O)OCCC/C(C)=C/CC/C(C)=C/CC/C=C(\C)CC/C=C(\C)CCC=C(C)C)[C@H]3COC(=O)[C@H]23)OCO4)cc(OC)c1OC`, for which the Stability in series [1] turned out to be 242.9 nm; in [3], 275.9 nm; in [4], 201.5 nm; in series [5], 185.9 nm; in series [6], 676 nm; in series [9], 215.3 nm. For the same compound, the Stability in series [10] is 428.3 nm; in series [11], 202.3 nm. In addition, the remaining at 48 h, 2 mg/ml in series [2] worked out at 52%. Besides, the concentration for half-maximal inhibition (IC50) in the series with MCF7 [7] was 400 nM; in the series with A549 [15], 7640 nM; in the series with MCF7 [12], 60 nM. Also, the inhibition entry with A549 [14] and in the series on A549 [16] was “Active” each time.

Consider `CC(=O)O[C@H]1C(=O)[C@@]2(C)[C@H]([C@H](OC(=O)c3ccccc3)[C@]3(O)C[C@H](OC(=O)[C@H](O)[C@@H](NC(=O)c4ccccc4)c4ccccc4)C(C)=C1C3(C)C)[C@]1(OC(C)=O)CO[C@@H]1C[C@@H]2O` [PACLITAXEL], for which the outcome with A549 [13] was Active. Also, the inhibition entry with A549 [14] and with A549 [16] was “Active” in each case. The same compound showed an IC50 with A549 [15] of 82 nM.

For `CC[C@@]1(O)C(=O)OCc2c1cc1n(c2=O)Cc2cc3ccccc3nc2-1` [CAMPTOTHECIN], the IC50 with MCF7 [7] worked out at 0.5 nM; in the series on A549 [15], 1300 nM; in the series on MCF7 [12], 3 nM.

On to `CC[C@@]1(OC(=O)CCCSSCCCC(=O)OCCC/C(C)=C/CC/C(C)=C/CC/C=C(\C)CC/C=C(\C)CCC=C(C)C)C(=O)OCc2c1cc1n(c2=O)Cc2cc3ccccc3nc2-1`, for which the Stability came to 250.6 nm in series [1]; 224.3 nm in series [3]; 198.9 nm in series [4]; 195.3 nm in [5]; 339.7 nm in [6]; 210.2 nm in series [9]. Also, the Stability is reported as 376.4 nm in series [10] and 160.3 nm in [11]. Also, the remaining at 48 h, 2 mg/ml in series [2] amounted to 70%. Moreover, the half-maximal inhibitory concentration (IC50) in the series with MCF7 [7] is 8600 nM; in the series with A549 [15], greater than 5000 nM; in the series with MCF7 [12], 800 nM.

Regarding `COc1cc([C@@H]2c3cc4c(cc3[C@H](O)[C@H]3COC(=O)[C@H]23)OCO4)cc(OC)c1OC` [PODOFILOX], the IC50 in the series with MCF7 [7] stood at 0.1 nM; in the series on A549 [15], 59 nM; in the series on MCF7 [12], 0.4 nM. Moreover, the inhibition result in the series on A549 [14] and with A549 [16] was “Active” in each case.
